High-throughput results from PubChem.
This is a sample that favours compounds with a hit; in the whole collection about 3.9% have one here.
NS3 helicase inh: inhibitors of Hepatitis C virus NS3 helicase | NS3 helicase DNA unwinding, Cy5 molecular beacon fluorescence | inhibition, % at 10.9 µM | 290,000 compounds, 0.56% hits | AID 1800;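 active = inhibition above the mean of all tested compounds plus 3 SD, set per campaign, cut at about 35% in these data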;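 note: 0% = DMSO wells and 100% = thioflavine S control wells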
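Assay system: hepatitis C virus NS3 helicase domain fragment enzyme. Also added: annealed dual-labelled DNA beacon duplex, ATP-started. Timing: 1 h reaction at 25 °C, ATP-initiated. Technique: Cy5 fluorescence at 0 and 60 min, beacon hairpin quenching. Evaluation: % inhibition of unwinding. Replication: one well per compound.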
HSF1 inh: HSF1 inhibition. NIH3T3-HGL HSE-luciferase, MG132-induced, luminescence 8 h; hits give low values. activity change, negative = inhibition, % at 7.5 µM (by protocol). 300,000 compounds, 0.77% hits. AID 2098;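 active = more than half of replicate wells show activity change below -50%, luminescence cut by over half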;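 note: luciferase reports HSF-1 transcriptional activity via heat shock element; 0% = median of DMSO wells and -100% = zero luminescence signal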
HSP90 inh: blocks HSP90-mediated luciferase refolding in reticulocyte lysate | Rabbit reticulocyte lysate, luciferase refolding luminescence, 3 h | inhibition, % at 5.6 µM | 290,000 compounds, 0.91% hits;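 active = inhibition above the screen-wide mean plus 3 SD, computed separately per campaign, cut at about 16% in these data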;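 note: 0% = DMSO wells and 100% = 60 µM geldanamycin wells; inhibitors lower the luminescence because luciferase stays unfolded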
DNA FID counter: fluorescent intercalator displacement, NS3 helicase counter-screen; 290,000 compounds, 0.17% hits; DNA fluorescent intercalator displacement, fluorescence; inhibition, % at 7.9 µM; in the data active = inhibition above about 37%;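 note: 0% = vehicle and 100% = reference compound; higher means more ethidium bromide displaced from hairpin DNA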
HCV core dimer: blocks dimerization of HCV core protein; TR-FRET GST/Flag-core106 dimerization, 1536-well; inhibition, % at 5 µM; 300,000 compounds, 0.33% hits;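 active = inhibition above the mean of all tested compounds plus 3 SD, set per screening campaign, cut at about 45% in these data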
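System: GST-tagged and Flag-tagged HCV core protein residues 1-106 / Input: core106 proteins, GST 13.5 nM and Flag 17 nM / Buffer or medium: KF-containing HEPES buffer, pH 7.45, DTT, CHAPS, BSA / Probe or stimulus: Eu-anti-GST and XL665-anti-Flag labelled anti-tag antibodies / Schedule: 4 h, 22.5 °C incubation / Technique: TR-FRET 671 and 617 nm emission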
HSF1 activator: increases HSF-1 driven luciferase reporter signal. NIH3T3-HGL HSF-1 luciferase reporter, MG132, 8 h; 100% = twice DMSO control signal. activation, % at 9 µM. 300,000 compounds, 1.7% hits. AID 504408;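 active = mean replicate activation of at least 50% with a set share of replicates each reaching 50%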;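 note: 0% = median of the neutral control wells and 100% = twice that signal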
HSP90 inh confirm: confirmation of HSP90 inhibitors; 2,300 compounds, 64% hits; shares compounds with HSP90 inh; rabbit reticulocyte lysate, luciferase refolding luminescence, 3 h; inhibition, % at 5.9 µM; in the data active = inhibition above about 18%;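 note: 0% = vehicle wells and 100% = reference inhibitor wells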
luciferase ctr: counter-screen for HSP90 inhibitors: inhibitors of firefly luciferase; 2,300 compounds, 48% hits; inhibition, % at 5.9 µM; purified native firefly luciferase, luminescence; shares compounds with HSP90 inh;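 active = inhibition above the mean inhibition of all tested sample wells plus 3 SD, cut at about 10% in these data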;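 note: 0% = DMSO with luciferase and 100% = wells lacking luciferase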
Target sequence (P08659 whole entry, looked up): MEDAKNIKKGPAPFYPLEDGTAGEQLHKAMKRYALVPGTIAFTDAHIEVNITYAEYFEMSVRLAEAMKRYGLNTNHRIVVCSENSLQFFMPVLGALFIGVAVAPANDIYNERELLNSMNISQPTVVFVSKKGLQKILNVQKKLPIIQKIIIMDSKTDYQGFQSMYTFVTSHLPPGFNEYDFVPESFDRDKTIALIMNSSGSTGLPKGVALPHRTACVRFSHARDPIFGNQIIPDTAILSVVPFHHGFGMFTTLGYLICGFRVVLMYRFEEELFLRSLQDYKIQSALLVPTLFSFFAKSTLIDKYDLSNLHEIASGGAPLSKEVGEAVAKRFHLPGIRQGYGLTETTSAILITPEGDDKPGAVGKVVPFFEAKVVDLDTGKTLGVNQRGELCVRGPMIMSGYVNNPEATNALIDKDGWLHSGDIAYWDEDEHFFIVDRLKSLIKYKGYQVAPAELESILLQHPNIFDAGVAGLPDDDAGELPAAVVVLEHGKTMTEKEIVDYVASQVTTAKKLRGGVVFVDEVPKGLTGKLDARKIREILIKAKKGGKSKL
An asterisk follows results filed as active.

How did COc1ccc(C(=O)Nc2ccc(C)cn2)c(OC)c1 do in these assays?
NS3 helicase inh: 9; HSF1 inh: -37; HSP90 inh: 88*; DNA FID counter: -9; HCV core dimer: -1; HSF1 activator: -33; HSP90 inh confirm: 88*; luciferase ctr: 82*

Results for C=CCn1c(=NC(=O)c2cc(-c3cccs3)nc3ccccc23)sc2cc(S(N)(=O)=O)ccc21 ?
NS3 helicase inh: 14; HSF1 inh: 17; HSP90 inh: 4; DNA FID counter: -12; HCV core dimer: 6; HSF1 activator: 38

What do the screens show for `CC1CC(=O)N(c2ccc(NCCc3ccc(O)cc3)c([N+](=O)[O-])c2)C1=O` (stereo unspecified)?
NS3 helicase inh: 0; HSF1 inh: 0; HSP90 inh: -4; DNA FID counter: 3; HCV core dimer: -7; HSF1 activator: 6

What do the screens show for `CCOC(=O)c1sc(NC(=O)c2ccc(C)o2)nc1C`?
NS3 helicase inh: 6; HSF1 inh: 11; HSP90 inh: 45*; DNA FID counter: -3; HCV core dimer: 4; HSF1 activator: 34; HSP90 inh confirm: 44*; luciferase ctr: -14

How did Cc1nc(N2CCN(c3ccccc3)CC2)[nH]c(=O)c1C do in these assays?
NS3 helicase inh: -5; HSF1 inh: 0; HSP90 inh: -1; DNA FID counter: -7; HCV core dimer: 9; HSF1 activator: 2

What do the screens show for `CCC(C)n1c(SCC(=O)NC2CCCC2)nc2ccccc2c1=O` (stereo unspecified)?
HSF1 inh: -2; HCV core dimer: 1; HSF1 activator: 1

What do the screens show for `CCOc1ccc(C(=O)Nc2cccc(C(=O)O)c2)cc1Cl`?
NS3 helicase inh: 4; HSF1 inh: -47; HSP90 inh: 88*; DNA FID counter: -6; HCV core dimer: 1; HSF1 activator: -45; HSP90 inh confirm: 88*; luciferase ctr: 72*

How did COC(=O)Cc1cc(=O)oc2cc(OC)ccc12 do in these assays?
NS3 helicase inh: 2; HSF1 inh: -5; HSP90 inh: -2; DNA FID counter: -1; HCV core dimer: -1; HSF1 activator: -2

Results for CC(=O)NC1=NN(c2ccccc2)C(=O)C1 ?
NS3 helicase inh: 7; HSF1 inh: 9; HSP90 inh: 18*; DNA FID counter: -4; HCV core dimer: -1; HSF1 activator: -7; HSP90 inh confirm: -7; luciferase ctr: -11

How did O=C(CCS(=O)(=O)Cc1ccccc1)N1CCc2ccccc2C1 do in these assays?
NS3 helicase inh: -2; HSF1 inh: -9; HSP90 inh: 0; DNA FID counter: -11; HCV core dimer: -3; HSF1 activator: -6

How did CCC(C)[C@H](NC(=O)[C@@H]1Cc2c([nH]c3ccccc23)C2c3ccccc3C(=O)N21)C(=O)N1CCC[C@@H]1C(=O)O (stereo partly specified) do in these assays?
NS3 helicase inh: 10; HSF1 inh: -4; HSP90 inh: -1; DNA FID counter: -26; HCV core dimer: 1; HSF1 activator: 9

How did CC1(C)CCc2cc(-c3ccnc(=S)[nH]3)ccc2O1 do in these assays?
NS3 helicase inh: 7; HSF1 inh: -42; HSP90 inh: 18*; DNA FID counter: -9; HCV core dimer: -4; HSF1 activator: -43; HSP90 inh confirm: 9; luciferase ctr: -17

How did Cc1ccc(C(=O)Nc2ccc(C(=O)O)cc2NC(=O)c2ccc(C)cc2)cc1 do in these assays?
NS3 helicase inh: 25; HSF1 inh: -51*; HSP90 inh: 60*; DNA FID counter: -21; HCV core dimer: 4; HSF1 activator: -55; HSP90 inh confirm: 55*; luciferase ctr: 37*

How did COc1ccc(-c2cc3c(=O)n(CC(=O)NCCCN4CCC(Cc5ccccc5)CC4)ncn3n2)cc1 do in these assays?
NS3 helicase inh: -82; HSF1 inh: -35; HSP90 inh: 55*; DNA FID counter: 31; HCV core dimer: -25; HSF1 activator: -34; HSP90 inh confirm: 60*; luciferase ctr: 7
